Laboratory results from ChEMBL document CHEMBL3407426, “Synthesis and biological evaluations of novel endomorphin analogues containing α-hydroxy-β-phenylalanine (AHPBA) displaying mixed μ/δ opioid receptor agonist and δ opioid receptor antagonist activities” (Eur J Med Chem, 2015).
Where a SMILES comes first, the peptide text is derived from it. [ ]: non-standard residue; d: D form. ξ: configuration not given here. Dmt = Cc1cc(O)cc(C)c1C[C@H](N)C(=O)O; ξTiq(1-COOH) = O=C(O)C1NCCc2ccccc21; β3hF = N[C@H](CC(=O)O)Cc1ccccc1

Assays:
[1] = molecular target: T1, Delta-type opioid receptor (Homo sapiens, UniProt P41143); assay: Agonist activity at delta opioid receptor (unknown origin) expressed in CHO cells assessed as change in cell morphology at 3.3 uM measured over 30 mins by label free binding assay relative to DPDPE; format: cell-based
In short: (§1)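 Label-free biosensor (BIND) measuring cell spreading as increase in peak wavelength value. MOR in HEK293 cells, DOR in CHO cells, seeded 2 × 10⁴/well on fibronectin/collagen/albumin-coated plates and incubated overnight. Assay buffer was HBSS with 0.5–1% DMSO, equilibrated 30 min at room temperature before a baseline read. Compound added to a final 3.3 µM and read over 30 min. Response given as % of DAMGO 300 nM (MOR, n = 2) or DPDPE 10 nM (DOR, n = 4).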

[2] = Half life in rat brain homogenate at 10 uM; format: ADME, tissue-based
In short: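 Peptide at a final 10 µM in rat brain homogenate (protein 21.2 mg/mL), incubated at 37 °C. Aliquots quenched in acetonitrile with internal standard in triplicate, centrifuged, and analysed by LC-MS/MS in MRM mode. Half-life from pseudo-first-order loss of the analyte/internal-standard ratio; mean of at least three experiments ± SEM.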

Mu-type opioid receptor = Mu-type opioid receptor (Rattus norvegicus, UniProt P33535); assay: Displacement of [3H]DAMGO from rat cortex mu opioid receptor after 30 mins by liquid scintillation counting analysis
In short: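 Rat cortex membranes prepared in 50 mM Tris pH 7.4, spun 16,500 rpm for 10 min, and incubated 30 min at 37 °C. Competition against [³H]DAMGO. Assay ended by filtration on BSA-soaked GF/B filters. Ki values are means of two experiments.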

[3] = molecular target: Mu-type opioid receptor (Homo sapiens) (UniProt P35372); assay: Agonist activity at mu opioid receptor (unknown origin) expressed in HEK293 cells assessed as change in cell morphology at 3.3 uM measured over 30 mins by label free binding assay relative to DAMGO; format: cell-based; in short: as §1
[4] = molecular target: Delta-type opioid receptor (Rattus norvegicus, UniProt P33533); assay: Displacement of [3H]DPDPE from rat cortex delta opioid receptor after 2.5 hrs by liquid scintillation counting analysis
Rattus norvegicus = species: Rattus norvegicus; assay: Selectivity ratio of Ki for rat cortex mu opioid receptor to Ki for rat cortex delta opioid receptor
In short: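 Ki ratio (MOR/DOR), from Ki values that are means of two experiments. MOR: rat cortex homogenized in 50 mM Tris pH 7.4, spun, preincubated 30 min at 37 °C, spun again, then resuspended with bovine serum; displacement of [3H]DAMGO. DOR: 2 nM [3H]DPDPE; 2.5 h at 25 °C; unlabeled DPDPE as competitor. Filtration on GF/B.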

[5] = Selectivity ratio of Ki for guinea pig cortex/cerebella kappa opioid receptor to Ki for rat cortex delta opioid receptor
In short: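 Ki ratio (KOR/DOR), from Ki values that are means of two experiments. KOR: guinea pig cortex and cerebellum membranes in 50 mM Tris pH 7.4 with 10 mM MgCl2; 2 nM [3H]U69,593; 2 h at 25 °C; unlabeled U50,488 defines the curve and nonspecific binding. Filtration on GF/B.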

[6] = molecular target: T1, Delta-type opioid receptor; assay: Agonist activity at delta opioid receptor (unknown origin) expressed in CHO cells assessed as inhibition of forskolin-induced cAMP production at 500 nM after 30 mins by europium cryptate/d2 dye-based FRET analysis relative to DPDPE; format: functional, cell-based
In short: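 DOR-expressing CHO cells, 20,000/well, exposed to test compound at 500 nM with 4 µM forskolin in PBS containing 1 mM IBMX for 30 min at room temperature. Cells then lysed with Europium cryptate and d2 acceptor reagents for 1 h, and cAMP read by FRET. Expressed as % of the 500 nM DPDPE response, n = 4.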

Chain of Mu-type opioid receptor (Homo sapiens) (P35372 whole entry): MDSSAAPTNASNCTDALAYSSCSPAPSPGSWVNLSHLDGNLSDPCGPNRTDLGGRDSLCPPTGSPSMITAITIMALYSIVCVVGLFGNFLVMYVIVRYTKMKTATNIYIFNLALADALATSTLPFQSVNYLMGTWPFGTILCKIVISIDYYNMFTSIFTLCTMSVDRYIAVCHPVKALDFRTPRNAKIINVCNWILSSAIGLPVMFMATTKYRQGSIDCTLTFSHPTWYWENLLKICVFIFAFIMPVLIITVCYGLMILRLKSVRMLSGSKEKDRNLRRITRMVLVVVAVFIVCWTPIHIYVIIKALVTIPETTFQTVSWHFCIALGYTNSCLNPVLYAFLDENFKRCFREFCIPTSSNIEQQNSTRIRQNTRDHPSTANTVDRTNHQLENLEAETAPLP
Chain of Delta-type opioid receptor (Rattus norvegicus, UniProt P33533) (P33533 whole entry): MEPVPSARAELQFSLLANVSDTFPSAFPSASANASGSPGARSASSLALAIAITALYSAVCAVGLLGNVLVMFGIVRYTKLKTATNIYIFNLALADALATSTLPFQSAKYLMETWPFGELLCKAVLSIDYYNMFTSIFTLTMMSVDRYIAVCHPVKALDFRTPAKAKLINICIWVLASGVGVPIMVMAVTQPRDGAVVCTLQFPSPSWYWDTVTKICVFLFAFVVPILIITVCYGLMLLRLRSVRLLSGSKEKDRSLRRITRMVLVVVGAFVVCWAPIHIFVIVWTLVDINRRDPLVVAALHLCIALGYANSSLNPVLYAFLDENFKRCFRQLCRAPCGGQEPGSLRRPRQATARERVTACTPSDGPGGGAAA
T1 sequence (P41143 whole entry): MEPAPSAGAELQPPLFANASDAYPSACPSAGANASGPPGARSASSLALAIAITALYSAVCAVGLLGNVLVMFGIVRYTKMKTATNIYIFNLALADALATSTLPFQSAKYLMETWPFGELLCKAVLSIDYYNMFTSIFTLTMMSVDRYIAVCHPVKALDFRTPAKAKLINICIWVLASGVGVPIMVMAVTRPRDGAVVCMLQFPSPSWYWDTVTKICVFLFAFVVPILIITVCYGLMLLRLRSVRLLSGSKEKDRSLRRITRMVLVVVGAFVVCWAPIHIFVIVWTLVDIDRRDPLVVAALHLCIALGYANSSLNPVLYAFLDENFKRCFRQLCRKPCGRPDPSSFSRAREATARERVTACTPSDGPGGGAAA
Chain of Mu-type opioid receptor (P33535 whole entry): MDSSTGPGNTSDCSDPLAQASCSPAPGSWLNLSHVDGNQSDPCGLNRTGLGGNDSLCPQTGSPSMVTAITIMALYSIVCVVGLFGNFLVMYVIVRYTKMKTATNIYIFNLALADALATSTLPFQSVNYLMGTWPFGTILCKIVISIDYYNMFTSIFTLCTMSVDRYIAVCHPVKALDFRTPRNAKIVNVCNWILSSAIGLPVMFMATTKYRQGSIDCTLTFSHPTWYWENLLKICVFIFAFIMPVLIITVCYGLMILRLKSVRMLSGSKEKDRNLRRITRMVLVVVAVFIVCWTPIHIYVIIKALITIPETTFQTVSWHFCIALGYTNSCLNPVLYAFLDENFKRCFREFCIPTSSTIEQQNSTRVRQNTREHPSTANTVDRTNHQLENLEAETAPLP

NC(=O)[C@H](Cc1ccccc1)NC(=O)[C@H](Cc1c[nH]c2ccccc12)NC(=O)[C@@H]1CCCN1C(=O)[C@@H](N)Cc1ccc(O)cc1
Activity [1]: 49%

Cc1cc(O)cc(C)c1C[C@H](N)C(=O)N1CCc2ccccc2C1C(=O)N[C@@H](Cc1ccccc1)C(=O)N[C@@H](Cc1ccccc1)[C@H](O)C(N)=O (stereo not given in full)
half-life at 10 µM [2]: 49 min | Activity [1]: 82% | Ki (Mu-type opioid receptor): 12 nM | Activity [3]: 51% | Ki [4]: 1 nM

NC(=O)[C@H](Cc1ccccc1)NC(=O)[C@H](Cc1ccccc1)NC(=O)[C@@H]1CCCN1C(=O)[C@@H](N)Cc1ccc(O)cc1 [ENDOMORPHIN 2]
half-life at 10 µM [2]: 0.75 min | Activity [1]: 52% | Activity [3]: 98%

NC(=O)[C@H](O)[C@H](Cc1ccccc1)NC(=O)[C@H](Cc1c[nH]c2ccccc12)NC(=O)[C@@H]1CCCN1C(=O)[C@@H](N)Cc1ccc(O)cc1
Ki (Mu-type opioid receptor): 25 nM | Ki [4]: 453 nM

NC(=O)[C@@H](O)[C@@H](Cc1ccccc1)NC(=O)[C@H](Cc1ccccc1)NC(=O)[C@@H]1CCCN1C(=O)[C@@H](N)Cc1ccc(O)cc1
Ki (Mu-type opioid receptor): 324 nM

N=C(N)NCCC[C@H](NC(=O)[C@H](O)[C@H](Cc1ccccc1)NC(=O)[C@@H]1CCCN1C(=O)[C@@H](N)Cc1ccc(O)cc1)C(N)=O
Ki (Mu-type opioid receptor): 86 nM | Ki [4]: 483 nM

NC(=O)[C@H](Cc1ccccc1)NC(=O)[C@H](O)[C@H](Cc1ccccc1)NC(=O)[C@@H]1CCCN1C(=O)[C@@H](N)Cc1ccc(O)cc1
half-life at 10 µM [2]: 6.52 min | Ki (Mu-type opioid receptor): 9 nM | Ki [4]: 3290 nM

Cc1cc(O)cc(C)c1C[C@H](N)C(=O)N1CCc2ccccc2C1C(=O)N[C@@H](Cc1ccccc1)C(=O)N[C@@H](Cc1ccccc1)[C@@H](O)C(N)=O (stereo not given in full)
half-life at 10 µM [2]: 82.6 min | Activity [1]: 22% | Ki (Mu-type opioid receptor): 15 nM | Activity [3]: 52% | Ki [4]: 0.5 nM

NC(=O)[C@H](Cc1ccccc1)NC(=O)[C@@H](O)[C@@H](Cc1ccccc1)NC(=O)[C@@H]1CCCN1C(=O)[C@@H](N)Cc1ccc(O)cc1
Ki (Mu-type opioid receptor): 202 nM | Ki [4]: 593 nM

Cc1cc(O)cc(C)c1C[C@H](N)C(=O)N1CCc2ccccc2C1C(=O)N[C@@H](Cc1ccccc1)C(=O)N[C@H](CC(N)=O)Cc1ccccc1 (stereo partly drawn) (H-[Dmt][ξTiq(1-COOH)]F[β3hF]-NH2)
half-life at 10 µM [2]: 28.9 min | Ki (Mu-type opioid receptor): 15 nM | Ratio Ki (Rattus norvegicus): 15 | Ratio Ki [5]: 30 | Ki [4]: 1 nM

NC(=O)[C@@H](O)[C@H](Cc1ccccc1)NC(=O)[C@H](Cc1ccccc1)NC(=O)[C@@H]1CCCN1C(=O)[C@@H](N)Cc1ccc(O)cc1
half-life at 10 µM [2]: 2.3 min | Ki (Mu-type opioid receptor): 17 nM

NC(=O)C[C@H](Cc1ccccc1)NC(=O)[C@H](Cc1c[nH]c2ccccc12)NC(=O)[C@@H]1CCCN1C(=O)[C@@H](N)Cc1ccc(O)cc1
half-life at 10 µM [2]: 4.57 min | Ki (Mu-type opioid receptor): 10 nM | Ki [4]: 4110 nM

NC(=O)[C@H](Cc1ccccc1)NC(=O)[C@@H](O)[C@H](Cc1ccccc1)NC(=O)[C@@H]1CCCN1C(=O)[C@@H](N)Cc1ccc(O)cc1
Ki (Mu-type opioid receptor): 497 nM | Ki [4]: 1790 nM

Cc1cc(O)cc(C)c1C[C@H](N)C(=O)N1CCc2ccccc2C1C(=O)N[C@@H](Cc1c[nH]c2ccccc12)C(=O)N[C@@H](Cc1ccccc1)C(N)=O (stereo not given in full) (H-[Dmt][ξTiq(1-COOH)]WF-NH2)
half-life at 10 µM [2]: 32.2 min | inhibition [6]: 87% | Activity [1]: 26% | Ki (Mu-type opioid receptor): 5 nM | Activity [3]: 43% | Ki [4]: 2 nM

NC(=O)[C@H](O)[C@@H](Cc1ccccc1)NC(=O)[C@H](Cc1ccccc1)NC(=O)[C@@H]1CCCN1C(=O)[C@@H](N)Cc1ccc(O)cc1
Ki (Mu-type opioid receptor): 447 nM

NC(=O)C[C@H](Cc1ccccc1)NC(=O)[C@H](Cc1ccccc1)NC(=O)[C@@H]1CCCN1C(=O)[C@@H](N)Cc1ccc(O)cc1
Ki (Mu-type opioid receptor): 23 nM | Ki [4]: 2500 nM

NC(=O)C(Cc1ccc2ccccc2c1)NC(=O)[C@H](O)[C@H](Cc1ccccc1)NC(=O)[C@@H]1CCCN1C(=O)[C@@H](N)Cc1ccc(O)cc1 (stereo not given in full)
Ki (Mu-type opioid receptor): 39 nM | Ki [4]: 757 nM

NC(=O)[C@H](Cc1ccccc1)NC(=O)[C@H](O)[C@@H](Cc1ccccc1)NC(=O)[C@@H]1CCCN1C(=O)[C@@H](N)Cc1ccc(O)cc1
Ki (Mu-type opioid receptor): 2080 nM | Ki [4]: 1220 nM

Cc1cc(O)cc(C)c1C[C@H](N)C(=O)N1CCc2ccccc2C1C(=O)N[C@H](CC(=O)N[C@@H](Cc1ccccc1)C(N)=O)Cc1ccccc1 (stereo partly drawn) (H-[Dmt][ξTiq(1-COOH)][β3hF]F-NH2)
half-life at 10 µM [2]: > 120 min | Ki (Mu-type opioid receptor): 6 nM | Ratio Ki (Rattus norvegicus): 6 | Ki [4]: 1 nM

NC(=O)[C@H](O)[C@@H](Cc1ccccc1)NC(=O)[C@H](Cc1c[nH]c2ccccc12)NC(=O)[C@@H]1CCCN1C(=O)[C@@H](N)Cc1ccc(O)cc1
Ki (Mu-type opioid receptor): 243 nM | Ki [4]: 441 nM

NC(=O)[C@H](Cc1ccccc1)NC(=O)C[C@H](Cc1ccccc1)NC(=O)[C@@H]1CCCN1C(=O)[C@@H](N)Cc1ccc(O)cc1
Ki (Mu-type opioid receptor): 24 nM | Ki [4]: 385 nM

Cc1cc(O)cc(C)c1C[C@H](N)C(=O)N1CCc2ccccc2C1C(=O)N[C@@H](Cc1c[nH]c2ccccc12)C(=O)N[C@@H](Cc1ccccc1)[C@H](O)C(N)=O (stereo not given in full)
half-life at 10 µM [2]: > 120 min | inhibition [6]: 104% | Activity [1]: 45% | Ki (Mu-type opioid receptor): 3 nM | Activity [3]: 50% | Ki [4]: 0.8 nM

NC(=O)C(Cc1ccc(F)cc1)NC(=O)[C@H](O)[C@H](Cc1ccccc1)NC(=O)[C@@H]1CCCN1C(=O)[C@@H](N)Cc1ccc(O)cc1 (stereo not given in full)
Ki (Mu-type opioid receptor): 207 nM | Ki [4]: 829 nM

NC(=O)[C@@H](O)[C@@H](Cc1ccccc1)NC(=O)[C@H](Cc1c[nH]c2ccccc12)NC(=O)[C@@H]1CCCN1C(=O)[C@@H](N)Cc1ccc(O)cc1
Ki (Mu-type opioid receptor): 176 nM | Ki [4]: 287 nM

NC(=O)[C@H](O)[C@H](Cc1ccccc1)NC(=O)[C@H](Cc1ccccc1)NC(=O)[C@@H]1CCCN1C(=O)[C@@H](N)Cc1ccc(O)cc1
Ki (Mu-type opioid receptor): 33 nM

Cc1cc(O)cc(C)c1C[C@H](N)C(=O)N1CCc2ccccc2C1C(=O)N[C@@H](Cc1c[nH]c2ccccc12)C(=O)N[C@H](CC(N)=O)Cc1ccccc1 (stereo partly drawn) (H-[Dmt][ξTiq(1-COOH)]W[β3hF]-NH2)
half-life at 10 µM [2]: > 120 min | Ki (Mu-type opioid receptor): 14 nM | Ki [4]: 1 nM

NC(=O)[C@H](Cc1c[nH]c2ccccc12)NC(=O)[C@H](O)[C@H](Cc1ccccc1)NC(=O)[C@@H]1CCCN1C(=O)[C@@H](N)Cc1ccc(O)cc1
Ki (Mu-type opioid receptor): 13 nM

NC(=O)[C@@H](O)[C@H](Cc1ccccc1)NC(=O)[C@H](Cc1c[nH]c2ccccc12)NC(=O)[C@@H]1CCCN1C(=O)[C@@H](N)Cc1ccc(O)cc1
half-life at 10 µM [2]: 3.57 min | Ki (Mu-type opioid receptor): 10 nM | Ki [4]: 508 nM
